This note sets out measurements from ChEMBL document CHEMBL4706642, “Discovery of a Potent Dual Inhibitor of Acetylcholinesterase and Butyrylcholinesterase with Antioxidant Activity that Alleviates Alzheimer-like Pathology in Old APP/PS1 Mice” (J Med Chem, 2021).

Calls of active or inactive are those of the source. Bounds are passed on as bounds.

The test system of data set [1] is Mus musculus. Nature of the data set: Antiinflammatory activity in 11 months old APP/PS1 double mutant-transgenic mouse model assessed as reduction in GFAP level in hippocampus at 2 mg/kg, ip administered thrice a week for 4 weeks by Hoechst staining based immunofluorescence analysis. It counts as functional, organism-based. In short, it runs like this:
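Hippocampal GFAP immunofluorescence with Hoechst nuclear counterstain in male APP/PS1 mice after 2 mg/kg i.p. in saline (or vehicle), three times per week for 4 weeks. Mean ± SEM, n = 4 mice per group; one-way ANOVA with Bonferroni post hoc.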

The nature of data set [2]: Permeability of the compound in PBS/EtOH buffer (70:30) by PAMPA-BBB assay. The settings on record: read-out: permeability. It counts as ADME. The procedure, abridged: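 PAMPA-BBB permeability, reported as Pe in 10⁻⁶ cm s⁻¹, with CNS+ defined as Pe > 5.1. Mean ± SD of three experiments, each in triplicate.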
Background: In PAMPA a lipid-coated filter parts donor from acceptor wells.

In data set [3] the test system is Mus musculus. Put plainly: Memory enhancement effect in 11 months old APP/PS1 double mutant-transgenic mouse model assessed as number of trials required to reach criterion at 2 mg/kg, ip administered thrice a week for 4 weeks measured on trail day 1 by memory flexibility text. It counts as functional. In short, it runs like this: (§1)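 Memory flexibility test in male APP/PS1 mice treated i.p. with 2 mg/kg in saline (or vehicle), three times weekly for 4 weeks. The number of trials to reach criterion was counted on each testing day over 4 days. Mean ± SEM, n = 7 per group; one-way ANOVA with Bonferroni post hoc.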

Data set [4] concerns Mus musculus. Put plainly: Antialzheimer activity in 6 months young APP/PS1 double mutant-transgenic mouse model assessed as amyloid beta40 levels in hippocampus at 2 mg/kg, ip administered thrice a week for 4 weeks by ELISA. It counts as functional, organism-based. The procedure, abridged:
(§2)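 Male APP/PS1 mice received 2 mg/kg i.p. in saline (or vehicle), three times weekly for 4 weeks. After the behavioral tests, hippocampus was collected and Aβ40 and Aβ42 were measured with a specific ELISA kit. Mean ± SEM, n = 7 mice per group; one-way ANOVA with Bonferroni post hoc.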

In data set [5] the test system is Mus musculus. Nature of the data set: Antialzheimer activity in 11 months old APP/PS1 double mutant-transgenic mouse model assessed as time interval at which EPSP-evoked calcium-dependent vesicle release in CA3 region of hippocampus causing short-term plasticity at 2 mg/kg, ip administered thrice a week for 4 weeks measured at 10 ms interval by fluorescence microscopy based electrophysiology method (reference value: 2.05 +/- 0.2 ms). Format: functional. The procedure, abridged: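 Paired-pulse facilitation in hippocampal slices from male APP/PS1 mice dosed i.p. with 2 mg/kg in saline (or vehicle), three times per week for 4 weeks. Two EPSPs were evoked at intervals of 10–200 ms, and the index is the R2/R1 fEPSP slope ratio. Mean ± SEM of 9 slices from 3 mice per group; two-way ANOVA with Bonferroni post hoc.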

For data set [6], the system named is Mus musculus. Put plainly: Memory enhancement effect in 11 months old APP/PS1 double mutant-transgenic mouse model assessed as number of trials required to reach criterion at 2 mg/kg, ip administered thrice a week for 4 weeks measured after 4 days by memory flexibility text. Format: functional. In short, it runs like this: as §1
A short description of data set [7]: Drug concentration in wild type C57BL6 mouse brain at 2 mg/kg, ip thrice a week for 2 weeks observed after 4 hrs post last dose by HPLC/MS/MS analysis. As to conditions: brain.
The subject of data set [8] is Mus musculus. Nature of the data set: Cognitive enhancing effect in 11 months old APP/PS1 double mutant-transgenic mouse model assessed as effect on time spent on moving along the field at 2 mg/kg, ip administered thrice a week for 4 weeks by LOF test. It counts as functional, organism-based. The procedure, abridged: (§3)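 Open-field locomotor test in male APP/PS1 mice after 2 mg/kg i.p. in saline (or vehicle), three times per week for 4 weeks. Read-outs were time spent moving and number of crossings of the central area of a transparent cage. Mean ± SEM, n = 7 per group; one-way ANOVA with Bonferroni post hoc.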

The subject of data set [9] is Mus musculus. Put plainly: Cognitive enhancing effect in 11 months old APP/PS1 double mutant-transgenic mouse model assessed as effect on number of times animal crossing central area in transparent cage at 2 mg/kg, ip administered thrice a week for 4 weeks by LOF test. Format: functional, organism-based. The procedure, abridged:
as §3

The target of data set [10] is Beta-secretase 1 (Homo sapiens) (UniProt P56817). Nature of the data set: Inhibition of recombinant human BACE-1 at 1 uM using methoxycoumarin-Ser-Glu-Val-Asn-Leu-Asp-Ala-Glu-Phe-Lys-dinitrophenyl as substrate preincubated for 1 hr followed by substrate addition and measured after 15 mins by fluorescence based assay relative to control. The settings on record: time 75.0 min.

The subject of data set [11] is Mus musculus. Put plainly: Cognitive enhancing effect in 6 months young APP/PS1 double mutant-transgenic mouse model assessed as effect on time spent on moving along the field at 2 mg/kg, ip administered thrice a week for 4 weeks by LOF test. It counts as functional, organism-based. The procedure, abridged:
as §3

The next data set addresses Cholinesterase (Homo sapiens, UniProt P06276). Nature of the data set: Inhibition of human serum BChE using butyrylthiocholineiodide as substrate preincubated for 20 mins followed by substrate addition by Ellman's method. It counts as cell-free. The procedure, abridged: (§4)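 Enzyme was 0.02 U/mL human recombinant AChE or human serum BChE. Non-enzymatic hydrolysis was corrected. IC50 came from a % inhibition vs log[I] regression. Selectivity = IC50 hBChE/IC50 hAChE. Mean ± SEM of ≥2 experiments, each in duplicate/triplicate.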
On the technique in general: DTNB colorimetry detects thiols as they appear.

Data set [12] is described as follows: Drug concentration in wild type C57BL6 mouse plasma at 2 mg/kg, ip thrice a week for 2 weeks observed after 4 hrs post last dose by HPLC/MS/MS analysis. The settings on record: plasma.
For data set [13], the system named is Mus musculus. Put plainly: Antialzheimer activity in 11 months old APP/PS1 double mutant-transgenic mouse model assessed as postsynaptic potential in CA3 region of hippocampus at 2 mg/kg, ip administered thrice a week for 4 weeks followed by stimulation with 1 to 10 uA EPSP by fluorescence microscopy based electrophysiology method (reference value: 0.293 +/- 0.105 mV/ms). It counts as functional. In short, it runs like this: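 Hippocampal slices from male APP/PS1 mice given 2 mg/kg i.p. in saline (or saline alone), three times per week for 4 weeks. Input–output curves were built from evoked fEPSP slopes and fiber volley amplitudes, with values taken at the maximum current intensity. Mean ± SEM of 9 slices from 3 mice per group; two-way ANOVA with Bonferroni post hoc.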

In data set [14] the test system is Mus musculus. Nature of the data set: Cognitive enhancing effect in 6 months young APP/PS1 double mutant-transgenic mouse model assessed as increase in preference index for object at 2 mg/kg, ip administered thrice a week for 4 weeks by novel object recognition test. It counts as functional, organism-based. The procedure, abridged: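 Male APP/PS1 mice received 2 mg/kg i.p. in saline (or vehicle), three times per week for 4 weeks. Preference index = time exploring the relocated or novel object divided by total time exploring both objects. Mean ± SEM, n = 7 per group; one-way ANOVA with Bonferroni post hoc.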

For data set [15], the system named is Mus musculus. Nature of the data set: Antialzheimer activity in 11 months old APP/PS1 double mutant-transgenic mouse model assessed as theta burst induced-long term potentiation in CA3 region of hippocampus at 2 mg/kg, ip administered thrice a week for 4 weeks by fluorescence microscopy based electrophysiology method (reference value: 83.9 +/- 21.1 %). It counts as functional.

Data set [16] addresses T1, Acetylcholinesterase (Homo sapiens, UniProt P22303). Put plainly: Inhibition of recombinant human AChE using acetylthiocholineiodide as substrate preincubated for 20 mins followed by substrate addition by Ellman's method. In short, it runs like this:
as §4

In data set [17] the test system is Mus musculus. Put plainly: Antialzheimer activity in 11 months old APP/PS1 double mutant-transgenic mouse model assessed as amyloid beta42 levels in hippocampus at 2 mg/kg, ip administered thrice a week for 4 weeks by ELISA (Rvb= 69.0 +/- 4.54 pg/ml). It counts as functional. In short, it runs like this: as §2
Data set [18] concerns the target T1, Acetylcholinesterase. Nature of the data set: Inhibition of recombinant human AChE using acetylthiocholineiodide as substrate preincubated for 20 mins followed by substrate addition by Ellman's method relative to parent compound.

T1 sequence (P22303 whole entry): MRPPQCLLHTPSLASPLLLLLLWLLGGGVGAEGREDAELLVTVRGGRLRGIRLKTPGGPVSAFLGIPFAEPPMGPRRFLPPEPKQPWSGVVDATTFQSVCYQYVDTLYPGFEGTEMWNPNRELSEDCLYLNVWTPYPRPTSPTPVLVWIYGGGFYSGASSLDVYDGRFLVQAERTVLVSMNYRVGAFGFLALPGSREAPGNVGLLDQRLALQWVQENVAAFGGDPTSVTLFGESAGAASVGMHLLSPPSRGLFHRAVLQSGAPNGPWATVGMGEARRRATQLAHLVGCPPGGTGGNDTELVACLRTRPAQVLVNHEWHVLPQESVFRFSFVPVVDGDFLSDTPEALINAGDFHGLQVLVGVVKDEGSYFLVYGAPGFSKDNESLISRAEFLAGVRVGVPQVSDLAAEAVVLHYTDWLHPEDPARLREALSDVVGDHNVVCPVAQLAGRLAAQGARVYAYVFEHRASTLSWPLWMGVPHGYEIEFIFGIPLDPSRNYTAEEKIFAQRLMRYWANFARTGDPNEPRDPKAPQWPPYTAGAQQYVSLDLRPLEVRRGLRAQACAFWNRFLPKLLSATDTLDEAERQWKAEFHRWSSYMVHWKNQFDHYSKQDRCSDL
Chain of Beta-secretase 1 (Homo sapiens) (P56817 whole entry): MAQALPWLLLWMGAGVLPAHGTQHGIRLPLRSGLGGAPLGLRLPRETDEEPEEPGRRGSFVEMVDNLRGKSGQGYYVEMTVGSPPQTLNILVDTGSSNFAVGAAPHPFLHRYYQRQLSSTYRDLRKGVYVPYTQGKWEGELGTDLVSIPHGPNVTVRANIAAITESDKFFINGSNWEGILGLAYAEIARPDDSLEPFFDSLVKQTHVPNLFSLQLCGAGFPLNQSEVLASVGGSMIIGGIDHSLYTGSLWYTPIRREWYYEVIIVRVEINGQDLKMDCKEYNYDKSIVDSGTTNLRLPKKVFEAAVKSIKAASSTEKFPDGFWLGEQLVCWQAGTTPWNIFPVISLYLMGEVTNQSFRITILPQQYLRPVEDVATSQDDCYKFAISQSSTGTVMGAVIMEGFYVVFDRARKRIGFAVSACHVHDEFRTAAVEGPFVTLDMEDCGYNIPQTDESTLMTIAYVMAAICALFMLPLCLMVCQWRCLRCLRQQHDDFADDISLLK
Chain of Cholinesterase (P06276 whole entry): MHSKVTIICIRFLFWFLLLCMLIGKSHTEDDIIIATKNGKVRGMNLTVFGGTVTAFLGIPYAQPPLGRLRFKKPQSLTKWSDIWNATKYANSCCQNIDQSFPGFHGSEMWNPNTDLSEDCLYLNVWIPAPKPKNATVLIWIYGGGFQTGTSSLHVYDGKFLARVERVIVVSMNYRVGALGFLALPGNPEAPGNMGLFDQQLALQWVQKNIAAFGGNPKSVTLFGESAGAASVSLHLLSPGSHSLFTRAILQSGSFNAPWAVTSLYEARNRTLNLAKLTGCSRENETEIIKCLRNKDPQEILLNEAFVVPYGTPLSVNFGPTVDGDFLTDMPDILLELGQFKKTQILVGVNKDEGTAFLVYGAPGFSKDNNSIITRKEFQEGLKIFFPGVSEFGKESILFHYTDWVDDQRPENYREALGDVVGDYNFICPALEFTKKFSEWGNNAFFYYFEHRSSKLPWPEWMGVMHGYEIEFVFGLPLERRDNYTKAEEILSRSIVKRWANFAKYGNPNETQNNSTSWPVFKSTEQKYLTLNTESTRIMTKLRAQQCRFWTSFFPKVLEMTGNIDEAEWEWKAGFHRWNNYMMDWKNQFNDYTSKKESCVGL

As for `COc1cc(CNC(=O)CCCCCCNc2c3c(nc4cc(Cl)ccc24)CC2C=C(C)CC3C2)ccc1O` (stereo unspecified), the outcome in the data set on Mus musculus [1] was Active. Moreover, in data set [2], the Papp stood at 17.2 ×10⁻⁶ cm/s. Moreover, the Activity in the data set with Mus musculus [3] amounted to 14; in the data set on Mus musculus [6], 13; with Mus musculus [13], 0.545 mV/ms; with Mus musculus [15] it was 124.3%. For the same compound, the outcome with Mus musculus [4], in the data set on Mus musculus [8], in the data set on Mus musculus [9], in the data set with Mus musculus [11] and in the data set with Mus musculus [14] was inactive. Further, the Time in the data set with Mus musculus [5] turned out to be 2.32 ms. Also, the concentration at 336 h in data set [7] is 1580 ng/g; in [12], < 3000 ng/mL. Also, the inhibition in data set [10] was 7.4%. Moreover, the IC50 amounted to 30.6 nM against Cholinesterase and 0.77 nM on Acetylcholinesterase [16].

With `COc1cc(CNC(=O)Cc2cn(CCCCC3=CC4Cc5nc6cc(Cl)ccc6c(N)c5C(C3)C4)nn2)ccc1O` (stereo unspecified), the outcome with Mus musculus [1] was Active. Further, the Papp in data set [2] was 8.8 ×10⁻⁶ cm/s. Further, the Activity in the data set with Mus musculus [3] came out at 13; in the data set with Mus musculus [6], 7; in the data set on Mus musculus [17], 62.6 pg/mL; with Mus musculus [13], 0.652 mV/ms; in the data set with Mus musculus [15], 111%. The outcome in the data set on Mus musculus [4], in the data set on Mus musculus [8], with Mus musculus [9], with Mus musculus [11] and in the data set on Mus musculus [14] was inactive. The Time in the data set on Mus musculus [5] turned out to be 1.96 ms. The concentration at 336 h was 18900 ng/g in data set [7] and 35600 ng/mL in data set [12]. For the same compound, the inhibition result in data set [10] was “inactive”. The IC50 worked out at 7.3 nM on Cholinesterase and 1.06 nM on Acetylcholinesterase [16]. At Acetylcholinesterase [18], the fold change (FC) is 25.

One may read the inhibition as the drop in the measured response relative to a control, in per cent. For orientation: IC50 means the concentration at which inhibition is half-maximal.
